Experiment [1] deals with K562. The experiment is described as follows: The concentration required for inhibiting the growth of the human K562 chronic myeloid leukemia cells by 50%. It is filed as functional, cell-based. A digest of the protocol:
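Drug exposure was […] in the dark, then cells were washed and plated at 10⁴ cells/well, eight wells per sample, and incubated 4 days. MTT was added for 5 h, formazan dissolved in DMSO and read at 550 nm.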

The nature of experiment [2]: The concentration required for inhibiting the growth of the murine B16-F0 melanoma cells by 50%. The following applies: Mus musculus, B16F0. It is filed as functional. The method, boiled down:
(§1)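 MTT growth inhibition in murine lines grown in DMEM with 10% FBS, HEPES, glutamine, pen/strep at 37 °C, 5% CO2. Seeded 80 000 cells/well, continuous drug exposure (DMSO stock diluted in DMEM) for 72 h, quadruplicate wells per concentration. MTT added for 4 h, formazan dissolved in acid 2-propanol, read at 570 nm (reference 630 nm). IC50 extrapolated from averaged absorbance curves.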

Experiment [3] concerns P815. The experiment in a line: The concentration required for inhibiting the growth of the murine P815 mastocytoma cells by 50%. It is filed as functional, cell-based. Conditions: Mus musculus. The method, boiled down:
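P815 cells grown in DMEM with 10% FBS, HEPES, glutamine and pen/strep, seeded at 80 000 cells/well. Drug in DMSO/DMEM was added to final concentrations from 1.0 × 10^-12 to 1.0 × 10^-4 M, continuous for 72 h at 37 °C, 5% CO2, in quadruplicate. MTT was added for 4 h and solubilised in acid 2-propanol, read at 570/630 nm. IC50 was extrapolated from mean absorbance curves.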

The test system of experiment [4] is L1210. The experiment is described as follows: The concentration required for inhibiting the growth of the murine L1210 leukemia cells by 50%. It is filed as functional, cell-based. Conditions: Mus musculus. A digest of the protocol:
as §1

For the compound `COc1cc2cc(C(=O)NC3=C(CCCl)CCC(O)=C3)[nH]c2c(OC)c1OC`, the IC50 (commonly the concentration that gives 50% inhibition) in experiment [1] stood at 1430 nM.
Take `COc1cc2cc(C(=O)Nc3cc(O)c4ccccc4c3CCCl)[nH]c2c(OC)c1OC`: the IC50 in experiment [2] turned out to be 27 nM; in experiment [3], 25 nM; in experiment [4], 55 nM; in experiment [1], 150 nM.
With `COC(=O)c1[nH]c2c(O)cc(NC(=O)c3cc4cc(OC)c(OC)c(OC)c4[nH]3)c(CCCl)c2c1C(=O)OC`, the IC50 was 6800 nM in experiment [2], 5400 nM in experiment [3], 4200 nM in experiment [4] and 250 nM in experiment [1].
For `Nc1cc(NC(=O)c2cc3cc(NC(=O)c4cc5ccccc5o4)ccc3[nH]2)c(CCCl)c2ccccc12`, the figures for the IC50 in experiment [2] and in experiment [4] were 43 nM and 87 nM, respectively.
The matching figures for `COc1ccc(/C=C/C(=O)Nc2cc(N)c3ccccc3c2CCCl)nc1`: 750 nM and 550 nM.
In the case of `COc1ccc(/C=C/C(=O)Nc2cc(N)c3ccccc3c2CCCl)c(OC)n1`, the IC50 in experiment [2] amounted to 62 nM; in experiment [4], 180 nM.

The values are drawn from ChEMBL document CHEMBL1144439, “A novel class of in vivo active anticancer agents: achiral seco-amino- and seco-hydroxycyclopropylbenz[e]indolone (seco-CBI) analogues of the duocarmycins and CC-1065” (J Med Chem, 2005).
